Reference: ChEMBL document CHEMBL4351026, “Antifungal activity, mode of action variability, and subcellular distribution of coumarin-based antifungal azoles” (Eur J Med Chem, 2019)
In brackets after ≈: the same amount, converted by molar mass. Activity calls are given as the source filed them. The rule behind the calls is not given here.

Key:
[1] = system: Candida albicans; assay: Antifungal activity against Candida albicans SN152 assessed as zone inhibition at 25 ug incubated for 24 hrs by disk diffusion method; type: functional, organism-based
Outline: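 Strains were streaked on YPD agar and grown at 30 °C: 24 h for parental SN152, 48 h for the erg11ΔΔ erg3ΔΔ mutant. Colonies were suspended in PBS and adjusted to OD 0.02 (SN152) or 0.03 (mutant), then spread on Casitone plates. A 6-mm disk loaded with 25 µg compound was placed centrally. Plates were incubated at 30 °C and photographed after 24 h.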

[2] = system: Candida albicans; assay: Antifungal activity against ERG11/ERG3 knocked out Candida albicans SN152 assessed as zone of inhibition at 25 ug […] by disk diffusion method; type: functional, organism-based
[3] = system: Candida albicans; assay: Antifungal activity against Candida albicans ATCC 90028 assessed as reduction in fungal cell growth incubated for 24 hrs by MTT based broth double dilution method; type: functional; conditions: ATCC 90028, 24 h
Outline: (§1)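 Broth double-dilution in Casitone broth. Starter cultures were grown 24 or 48 h at 37 °C, 5% CO₂, diluted 1:100, and added to serial two-fold dilutions at 64 to 0.007 µg/mL. Final inoculum was 5 x 10^4 to 5 x 10^5 CFU/mL; DMSO was 0.0012–1.3%. Plates were incubated at 37 °C, 5% CO₂, then MTT was added for 2 h. MIC followed CLSI M27-A3. Triplicates, two independent experiments.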

[4] = system: Candida albicans; assay: Antifungal activity against Candida albicans P-87 assessed as reduction in fungal cell growth incubated for 24 hrs by MTT based broth double dilution method; type: functional; conditions: P-87, 24 h; outline: as §1
[5] = system: Candida albicans; assay: Antifungal activity against Candida albicans SN152 assessed as reduction in fungal cell growth incubated for 24 hrs by MTT based broth double dilution method; type: functional; conditions: SN152, 24 h; outline: as §1
[6] = system: Nakaseomyces glabratus; assay: Antifungal activity against Candida glabrata ATCC 66032 assessed as reduction in fungal cell growth incubated for 24 hrs by MTT based broth double dilution method; type: functional; conditions: ATCC 66032, 24 h; outline: as §1
[7] = system: Nakaseomyces glabratus; assay: Antifungal activity against Candida glabrata ATCC 2001 assessed as reduction in fungal cell growth incubated for 24 hrs by MTT based broth double dilution method; type: functional; conditions: ATCC 2001, 24 h; outline: as §1
[8] = system: Nakaseomyces glabratus; assay: Antifungal activity against Candida glabrata 192 assessed as reduction in fungal cell growth incubated for 24 hrs by MTT based broth double dilution method; type: functional; conditions: Nakaseomyces glabratus, 192, 24 h; outline: as §1
[9] = system: Candida parapsilosis; assay: Antifungal activity against Candida parapsilosis ATCC 90018 assessed as reduction in fungal cell growth incubated for 24 hrs by MTT based broth double dilution method; type: functional; conditions: Lodderomyces parapsilosis, ATCC 90018, 24 h; outline: as §1
[10] = system: Candida parapsilosis; assay: Antifungal activity against Candida parapsilosis ATCC 22019 assessed as reduction in fungal cell growth incubated for 24 hrs by MTT based broth double dilution method; type: functional; conditions: Lodderomyces parapsilosis, ATCC 22019, 24 h; outline: as §1
[11] = system: Meyerozyma guilliermondii; assay: Antifungal activity against Candida guilliermondii T-47 assessed as reduction in fungal cell growth incubated for 24 hrs by MTT based broth double dilution method; type: functional; conditions: T-47, 24 h; outline: as §1
[12] = system: Candida dubliniensis; assay: Antifungal activity against Candida dubliniensis T-99 assessed as reduction in fungal cell growth incubated for 24 hrs by MTT based broth double dilution method; type: functional; conditions: T-99, 24 h; outline: as §1
[13] = system: Candida albicans; assay: Antifungal activity against Candida albicans ATCC 90028 assessed as reduction in fungal cell growth incubated for 48 hrs by MTT based broth double dilution method; type: functional; conditions: ATCC 90028, 48 h; outline: as §1
[14] = system: Candida albicans; assay: Antifungal activity against Candida albicans SN152 assessed as reduction in fungal cell growth incubated for 48 hrs by MTT based broth double dilution method; type: functional; conditions: SN152, 48 h; outline: as §1
[15] = system: Nakaseomyces glabratus; assay: Antifungal activity against Candida glabrata ATCC 66032 assessed as reduction in fungal cell growth incubated for 48 hrs by MTT based broth double dilution method; type: functional; conditions: ATCC 66032, 48 h; outline: as §1
[16] = system: Nakaseomyces glabratus; assay: Antifungal activity against Candida glabrata 192 assessed as reduction in fungal cell growth incubated for 48 hrs by MTT based broth double dilution method; type: functional; conditions: Nakaseomyces glabratus, 192, 48 h; outline: as §1
[17] = biological target: Cytochrome P450 3A4 (Homo sapiens, UniProt P08684); assay: Inhibition of recombinant human CYP3A4 using Luciferin-PPXE as substrate preincubated for 10 mins followed by NADPH addition measured after 15 mins by luminometric method; type: ADME
Outline: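 P450-Glo luminescent assay, Luciferin-PPXE substrate. Compound was mixed with membranes containing recombinant human CYP3A4; controls were vehicle with membranes lacking CYP3A4. After 10 min preincubation at 37 °C, NADPH regeneration reagent was added and the mixture kept 15 min at 37 °C. Luciferin detection reagent stopped the reaction; after 20 min at room temperature, luminescence was read. Duplicates.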

[18] = Drug distribution in Candida albicans SN152 assessed as subcellular compound distribution at 10 uM incubated for 60 mins by fluorescent imaging analysis; type: ADME; conditions: 1 h
Outline: (§2)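 Yeast were grown overnight at 30 °C in YPD liquid, diluted 1:10, and grown 2 h at 30 °C to log phase. Fluorescent azole was added at 10 µM final and incubated 60 min in the dark. Cells were washed once in PBS and imaged on slides in bright field and fluorescence (ex 427 nm, em 510 nm).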

[19] = Drug distribution in Candida glabrata 2001 assessed as subcellular compound distribution at 10 uM incubated for 60 mins by fluorescent imaging analysis; type: ADME; conditions: nakaseomyces glabratus, 1 h; outline: as §2
[20] = system: HepG2; assay: Cytotoxicity against human HepG2 cells assessed as reduction in cell viability at 5 to 50 uM incubated for 24 hrs by XTT assay; type: cell-based; conditions: hepg2, 24 h
Outline: (§3)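 HEK-293T were grown in DMEM with 10% FBS; HepG2 in RPMI with 15% FBS; both at 37 °C, 5% CO₂. Cells (4000 HepG2 or 7000 HEK-293T per well) were seeded on poly-D-lysine wells. After 24 h the medium was renewed and compounds added at 5–50 µM from 1 mM stocks in 10% DMSO/0.3% Tween/PBS. After 24 h more, XTT was added for 2 h at 37 °C; absorbance was read at 475 nm against 660 nm reference.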

[21] = system: HEK-293T; assay: Cytotoxicity against human HEK293T cells assessed as reduction in cell viability at 5 to 50 uM incubated for 24 hrs by XTT assay; type: cell-based; outline: as §3
[22] = Cytotoxicity against human HepG2 cells assessed as reduction in cell viability at 5 to 50 uM incubated for 24 hrs by XTT assay relative to control; type: cell-based; conditions: read-out: INH
Outline: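 HepG2 cells were maintained in RPMI with 15% FBS, 1% NEAA, 1% pyruvate and pen-strep-nystatin at 37 °C and 5% CO2. 4000 cells/well were plated on poly-D-lysine coating and given fresh medium after 24 h. Compounds were dosed at 5–50 µM from 1 mM stocks in 10% DMSO/0.3% Tween/PBS and incubated 24 h. Viability was read by XTT (2 h, 37 °C) at 475 nm against 660 nm.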

[23] = (§4) Cytotoxicity against human HEK293T cells assessed as reduction in cell viability at 5 to 50 uM incubated for 24 hrs by XTT assay relative to control; type: cell-based, HEK-293T; conditions: HEK293T cells, read-out: INH
Outline: (§5)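 HEK-293T cells were grown in DMEM with 10% FBS, 1% NEAA, 1% pyruvate and pen-strep-nystatin at 37 °C and 5% CO2. 7000 cells/well were seeded on poly-D-lysine-coated wells. After 24 h the medium was renewed and compounds were added at 5–50 µM from 1 mM stocks in 10% DMSO/0.3% Tween/PBS. After 24 h, XTT was added for 2 h at 37 °C, with absorbance read at 475 nm (reference 660 nm).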

[24] = system: HEK-293T; assay: as §4; type: cell-based; conditions: hek-293t, 24 h, 50 µM; outline: as §5

Cytochrome P450 3A4, sequence (P08684 whole entry): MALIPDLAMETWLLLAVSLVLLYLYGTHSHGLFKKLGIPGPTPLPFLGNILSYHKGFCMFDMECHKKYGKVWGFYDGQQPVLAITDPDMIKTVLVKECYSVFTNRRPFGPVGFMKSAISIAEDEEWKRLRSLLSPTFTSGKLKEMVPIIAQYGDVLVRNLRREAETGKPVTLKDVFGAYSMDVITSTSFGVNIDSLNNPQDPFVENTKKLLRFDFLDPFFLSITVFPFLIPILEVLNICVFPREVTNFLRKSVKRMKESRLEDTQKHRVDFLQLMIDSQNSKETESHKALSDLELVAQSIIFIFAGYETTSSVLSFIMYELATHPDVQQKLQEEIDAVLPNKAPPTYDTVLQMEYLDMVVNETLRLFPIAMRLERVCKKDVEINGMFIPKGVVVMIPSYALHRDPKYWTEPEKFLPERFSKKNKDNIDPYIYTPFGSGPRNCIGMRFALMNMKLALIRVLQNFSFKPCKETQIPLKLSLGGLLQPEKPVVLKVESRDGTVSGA

SMILES | inhibition zone (IZ) [1] | inhibition zone (IZ) [2] | MIC [3] [µg/mL] | MIC [4] [µg/mL] | MIC [5] [µg/mL] | MIC [6] [µg/mL] | MIC [7] [µg/mL] | MIC [8] [µg/mL] | MIC [9] [µg/mL] | MIC [10] [µg/mL] | MIC [11] [µg/mL] | MIC [12] [µg/mL] | MIC [13] [µg/mL] | MIC [14] [µg/mL] | MIC [15] [µg/mL] | MIC [16] [µg/mL] | IC50 [17] [nM] | Activity [20] | Activity [21] | cytotoxicity at 24 h, up to 50 µM [22] [%] | also measured
CCN(CC)c1ccc2cc(C(=O)NCC(O)(Cn3ccnc3)c3ccc(F)cc3F)c(=O)oc2c1 (racemic) | Active | Active | 0.015 (≈ 0.0302 µM) | 0.06 (≈ 0.121 µM) | 0.06 (≈ 0.121 µM) | 8 (≈ 16.1 µM) | 8 (≈ 16.1 µM) | 2 (≈ 4.03 µM) | 0.015 (≈ 0.0302 µM) | 0.125 (≈ 0.252 µM) | 0.5 (≈ 1.01 µM) | 0.5 (≈ 1.01 µM) | 0.06 (≈ 0.121 µM) | 0.125 (≈ 0.252 µM) | 32 (≈ 64.4 µM) | 4 (≈ 8.06 µM) | 1310 | – | – | – | Drug uptake [18]: Active; Drug uptake [19]: Active
CCC(CC)Oc1ccc2cc(C(=O)NCC(O)(Cn3ccnc3)c3ccc(Cl)cc3Cl)c(=O)oc2c1 (racemic) | – | – | 0.03 (≈ 0.0551 µM) | 0.06 (≈ 0.11 µM) | 0.06 (≈ 0.11 µM) | 2 (≈ 3.67 µM) | 2 (≈ 3.67 µM) | 0.5 (≈ 0.918 µM) | 0.125 (≈ 0.23 µM) | 0.5 (≈ 0.918 µM) | 0.25 (≈ 0.459 µM) | 0.25 (≈ 0.459 µM) | 0.06 (≈ 0.11 µM) | 0.06 (≈ 0.11 µM) | > 64 | 1 (≈ 1.84 µM) | 251 | Non-Toxic | Non-Toxic | < 40 | cytotoxicity at 24 h, up to 50 µM [23]: < 40%
OC(Cn1cncn1)(Cn1cncn1)c1ccc(F)cc1F [FLUCONAZOLE] | Active | inactive | 0.5 (≈ 1.63 µM) | 0.25 (≈ 0.816 µM) | 0.25 (≈ 0.816 µM) | 64 (≈ 209 µM) | 64 (≈ 209 µM) | 8 (≈ 26.1 µM) | 1 (≈ 3.27 µM) | 2 (≈ 6.53 µM) | 4 (≈ 13.1 µM) | 4 (≈ 13.1 µM) | 0.5 (≈ 1.63 µM) | 1 (≈ 3.27 µM) | > 64 | 8 (≈ 26.1 µM) | – | Non-Toxic | Non-Toxic | < 40 | cytotoxicity at 24 h, up to 50 µM [23]: < 40%
C[C@@H](c1ncncc1F)[C@](O)(Cn1cncn1)c1ccc(F)cc1F [VORICONAZOLE] | Active | inactive | 0.007 (≈ 0.02 µM) | 0.007 (≈ 0.02 µM) | 0.007 (≈ 0.02 µM) | 0.5 (≈ 1.43 µM) | 2 (≈ 5.73 µM) | 0.125 (≈ 0.358 µM) | 0.015 (≈ 0.0429 µM) | 0.03 (≈ 0.0859 µM) | 0.06 (≈ 0.172 µM) | 0.06 (≈ 0.172 µM) | 0.007 (≈ 0.02 µM) | 0.007 (≈ 0.02 µM) | 4 (≈ 11.5 µM) | 0.25 (≈ 0.716 µM) | – | – | – | < 40 | Activity [24]: < 40%
